Results from PubChem BioAssay AID651740 (Broad Institute, 2012).
Screen size: about 5,600 compounds; about 1,200 (21%) were called active. Another 3% or so got no clear call; they are omitted. Not all results are given here. A number with no mark means an inactive call.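 How the source made its calls: active means mean inhibition above about 95%, with at least 55% of replicates also reaching it (limit read from the data); inconclusive means meets just one of the two conditions; inactive means meets neither condition.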

assay: inhibitors of intracellular T. cruzi replication, confirmation, NIH3T3 host cells, beta-gal parasites, cherry-pick, set 2 (AID 651740);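 further: plate controls were neutral control median for no effect and positive control median for full effect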; settings: T. cruzi beta-gal in NIH3T3, GalScreen luminescence, 90 h; at 2.09 µM; stronger effect = higher value
Method in brief: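 Test system: mouse NIH/3T3 fibroblasts infected with beta-galactosidase T. cruzi Tulahuen C4; Probe or stimulus: 5000 trypomastigotes per well; Measured by: GalScreen luminescence (substrate 1:25 in Buffer B) after cell lysis; Incubation: 3 h host cell attachment, then ≥90 h compound-parasite co-culture, 60 min GalScreen; Dosing: single point, 100 nL compound in DMSO pinned per well.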

Row | Compound | inhibition
1 | COc1ccc(S(=O)(=O)Nc2ccc3c(c2)C(=O)N([C@@H](C)CO)C[C@H](C)[C@@H](CN(C)Cc2ccc(C(F)(F)F)cc2)O3)cc1 | 58.4%
2 | COc1cccc(S(=O)(=O)N2CCCCN3[C@H](CO)[C@H](c4ccc(C#CC5CC5)cc4)[C@H]3C2)c1 | 102% (active)
3 | C[C@@H]1CCCCO[C@H](CN(C)C(=O)Nc2ccc(C(F)(F)F)cc2)[C@H](C)CN([C@H](C)CO)C(=O)c2cc(NC(=O)Nc3ccc(C(F)(F)F)cc3)ccc2O1 | 115% (active)
4 | C[C@H](CO)N1C[C@H](C)[C@H](CN(C)Cc2ccc(C(F)(F)F)cc2)Oc2ccc(NS(=O)(=O)c3ccc(Cl)cc3)cc2C1=O | 74%
5 | Cc1ccc(S(=O)(=O)Nc2ccc3c(c2)C(=O)N([C@H](C)CO)C[C@H](C)[C@H](CN(C)C(=O)Nc2ccc(F)cc2)OCCCC[C@H](C)O3)cc1 | 71.2%
6 | C[C@@H]1CN([C@H](C)CO)C(=O)c2cc(C#Cc3ccccn3)cnc2O[C@H]1CN(C)Cc1ccccc1 | 76.7%
7 | OC[C@@H]1[C@H](c2ccc(C#CC3CC3)cc2)[C@@H]2CN(CCC(F)(F)F)CCCCN12 | 78.6%
8 | C[C@H](O)C#Cc1ccc([C@@H]2[C@H]3CN(S(=O)(=O)c4ccccc4)CCCCN3[C@H]2CO)cc1 | -19.2%
9 | C[C@H](CO)N1C[C@H](C)[C@@H](CN(C)Cc2ccc(-c3ccccc3)cc2)Oc2ccc(NC(=O)CCC(F)(F)F)cc2CC1=O | 89.8%
10 | C[C@@H]1CN([C@@H](C)CO)C(=O)c2cc(NC(=O)Nc3ccc(C(F)(F)F)cc3)ccc2O[C@@H](C)CCCCO[C@H]1CN(C)C(=O)c1ccccc1 | 69.7%
11 | CN(C)C(=O)c1ccc(-c2ccc3c(c2)[C@H]2[C@H](CCN2C(=O)c2ccc4c(c2)OCO4)[C@H](CO)N3)cc1 | 72.2%
12 | C[C@@H](O)C#Cc1ccc([C@@H]2[C@H](CO)N3CCCCN(S(=O)(=O)c4ccccc4)C[C@@H]23)cc1 | 12%
13 | Cc1ccccc1S(=O)(=O)N1CC[C@H]2[C@H](CO)Nc3ccc(-c4cccc(F)c4)cc3[C@H]21 | 93.1%
14 | C[C@H]1CCCCO[C@H](CN(C)Cc2ccc(C(F)(F)F)cc2)[C@@H](C)CN([C@@H](C)CO)C(=O)c2cc(NC(=O)C3CCCCC3)ccc2O1 | 111% (active)
15 | C[C@H](CO)N1C[C@H](C)[C@H](CN(C)Cc2ccc(-c3ccccc3)cc2)Oc2ccc(NC(=O)Nc3ccc(F)cc3)cc2CC1=O | 83.3%
16 | C[C@H]1CCCCO[C@H](CN(C)S(=O)(=O)c2ccc(Cl)cc2)[C@@H](C)CN([C@@H](C)CO)C(=O)c2cc(NC(=O)Nc3ccc4c(c3)OCO4)ccc2O1 | 105% (active)
17 | C[C@H](CO)N1C[C@H](C)[C@H](CN(C)S(=O)(=O)c2ccccc2)Oc2ncc(-c3cccc(C(F)(F)F)c3)cc2C1=O | 47.5%
18 | CO[C@H](CN(C)S(=O)(=O)c1ccc(Cl)cc1)[C@@H](C)CN(Cc1ccccc1Cl)[C@H](C)CO | 48.7%
19 | C[C@H](CO)N1C[C@H](C)[C@H](CN(C)C(=O)Nc2cccc3ccccc23)Oc2ncc(C#Cc3ccccc3)cc2C1=O | 59.1%
20 | COc1ccc(S(=O)(=O)N(C)C[C@H]2OCCCC[C@H](C)Oc3ccc(NS(=O)(=O)c4ccc(F)cc4)cc3C(=O)N([C@@H](C)CO)C[C@@H]2C)cc1 | 54%
21 | C[C@@H]1CN([C@H](C)CO)C(=O)c2cccc(NC(=O)NC3CCCCC3)c2O[C@H]1CN(C)Cc1ccc(C(F)(F)F)cc1 | 106% (active)
22 | O=C(Nc1ccc2c(c1)[C@@H]1C[C@H](CC(=O)N3CCOCC3)O[C@@H](CO)[C@@H]1O2)c1ccc2c(c1)OCO2 | 6.38%
23 | COc1ccc(NC(=O)Nc2ccc3c(c2)C(=O)N([C@H](C)CO)C[C@H](C)[C@H](CN(C)S(=O)(=O)c2ccc(Cl)cc2)OCCCC[C@H](C)O3)cc1 | 107% (active)
24 | CC(=O)N1[C@H](CNC(=O)C2CC2)[C@@H](c2ccc(-c3cccc(F)c3)cc2)[C@@H]1CO | -2.15%
25 | C[C@H]1CCCCO[C@H](CN(C)Cc2ccccc2)[C@@H](C)CN([C@@H](C)CO)C(=O)c2cc(NC(=O)NC3CCCCC3)ccc2O1 | 43.1%
26 | C[C@@H]1CN([C@H](C)CO)C(=O)c2cc(NS(=O)(=O)c3cccs3)ccc2O[C@@H](C)CCCCO[C@@H]1CN(C)S(=O)(=O)c1ccc(Cl)cc1 | 63.6%
27 | CN1C(=O)c2cc(NC(=O)Nc3ccccc3F)ccc2OC[C@H]2O[C@H](CC(=O)NCc3ccc(-c4ccccc4)cc3)CC[C@H]21 | 104% (active)
28 | C[C@@H]1CN([C@@H](C)CO)C(=O)c2cc(NC(=O)Nc3cccc4ccccc34)ccc2O[C@@H](C)CCCCO[C@H]1CN(C)Cc1ccccc1 | 94.8%

Row | Compound | inhibition
29 | CC(=O)N1CC[C@@H]2[C@H](CO)Nc3ccc(C#Cc4ccccc4F)cc3[C@@H]21 | 14.9%
30 | CC(C)NC(=O)Nc1ccc2c(c1)C(=O)N([C@@H](C)CO)C[C@H](C)[C@H](CN(C)S(=O)(=O)c1ccc(Cl)cc1)OCCCC[C@H](C)O2 | 99.7% (active)
31 | CN1C(=O)c2cc(NC(=O)c3cnccn3)ccc2OC[C@@H]2O[C@H](CC(=O)N[C@@H]3CCN(Cc4ccccc4)C3)CC[C@@H]21 | 93.2%
32 | C[C@@H]1CN([C@@H](C)CO)C(=O)c2cc(NC(=O)C3CCCCC3)ccc2O[C@@H](C)CCCCO[C@H]1CN(C)Cc1ccncc1 | 78%
33 | COc1ccccc1C#Cc1ccc([C@@H]2[C@H](CO)N3CCCCN(C(=O)C4CC4)C[C@@H]23)cc1 | 64.4%
34 | C[C@@H]1CCCCO[C@@H](CN(C)Cc2ccccc2)[C@H](C)CN([C@H](C)CO)C(=O)c2cc(NC(=O)Nc3cccc4ccccc34)ccc2O1 | 110% (active)
35 | CC(C)NC(=O)Nc1ccc2c(c1)C(=O)N([C@H](C)CO)C[C@H](C)[C@H](CN(C)C(=O)Nc1ccc(C(F)(F)F)cc1)OCCCC[C@@H](C)O2 | 94%
36 | C[C@H]1CCCCO[C@@H](CN(C)S(=O)(=O)c2cccs2)[C@@H](C)CN([C@@H](C)CO)C(=O)c2cc(NS(=O)(=O)c3ccc(Cl)cc3)ccc2O1 | 71%
37 | CC(C)C#Cc1ccc([C@H]2[C@H](CO)N3CCCCN(C(=O)NC(C)C)C[C@@H]23)cc1 | -8.04%
38 | C[C@@H]1CCCCO[C@H](CN(C)C(=O)NC2CCCCC2)[C@H](C)CN([C@H](C)CO)C(=O)c2cc(NS(=O)(=O)c3ccc(Cl)cc3)ccc2O1 | 50.5%
39 | C[C@@H]1CN([C@H](C)CO)C(=O)c2cccc(NC(=O)c3ccc(-c4nccs4)cc3)c2O[C@@H]1CN(C)C(=O)Nc1ccc(C(F)(F)F)cc1 | 53%
40 | C[C@@H]1CCCCO[C@H](CN(C)C(=O)CCC(F)(F)F)[C@H](C)CN([C@H](C)CO)C(=O)c2cc(NS(C)(=O)=O)ccc2O1 | 7.29%
41 | C[C@H](CO)N1C[C@H](C)[C@H](CN(C)Cc2ccncc2)Oc2cc(-c3ccncc3)ccc2S1(=O)=O | 90.6%
42 | C[C@@H]1CN([C@H](C)CO)S(=O)(=O)c2ccc(C#Cc3ccncc3)cc2O[C@@H]1CN(C)S(=O)(=O)c1ccc(F)cc1 | 22.2%
43 | C[C@H](CO)N1C[C@H](C)[C@H](CN(C)C(=O)C2CCCCC2)Oc2ncc(C#Cc3cccc(F)c3)cc2C1=O | 44.3%
44 | C[C@@H]1CN([C@@H](C)CO)C(=O)c2cc(NC(=O)Cc3ccccc3)ccc2O[C@@H]1CN(C)Cc1ccc(Oc2ccccc2)cc1 | 94.9%
45 | COc1ccc(S(=O)(=O)N2CCCCN3[C@H](CO)[C@@H](c4ccc(C#CC(C)C)cc4)[C@H]3C2)cc1 | 79.7%
46 | Cc1cccc(-c2ccc([C@H]3[C@@H](CO)N4CCCCN(Cc5cncnc5)C[C@H]34)cc2)c1 | 48.1%
47 | CC(C)CC#Cc1ccc2c(c1)O[C@H](CN(C)Cc1ccccc1F)[C@@H](C)CN([C@@H](C)CO)S2(=O)=O | 113% (active)
48 | C[C@H]1CN([C@@H](C)CO)C(=O)Cc2cc(NC(=O)Cc3cn(C)c4ccccc34)ccc2O[C@@H]1CN(C)Cc1ccc(C(F)(F)F)cc1 | 43.7%
49 | O=C(NCc1ccccn1)[C@@H]1[C@@H](CO)[C@@H]2Cn3c(ccc(/C=C/c4ccccc4)c3=O)[C@H]1N2CC1CC1 | 22.2%
50 | COc1ccc(S(=O)(=O)Nc2ccc3c(c2)C(=O)N([C@@H](C)CO)C[C@H](C)[C@H](CN(C)Cc2ccc(C(F)(F)F)cc2)O3)cc1 | 42.3%
51 | C[C@@H]1CCCCO[C@@H](CN(C)Cc2ccc(Cl)c(Cl)c2)[C@H](C)CN([C@H](C)CO)C(=O)c2cc(NC(=O)Nc3ccc(F)cc3)ccc2O1 | 112% (active)
52 | O=C(c1ccc(F)cc1)N1CCCCN2[C@H](C1)[C@@H](c1ccc(C#CC3(O)CCCC3)cc1)[C@@H]2CO | 2.53%
53 | O=C(Nc1cc(Cl)cc(Cl)c1)N[C@H]1CC[C@@H](CCNS(=O)(=O)c2cccc(F)c2)O[C@H]1CO | 2.51%
54 | CC(C)(O)C#Cc1ccc([C@@H]2[C@H](CO)N3CCCCN(C(=O)c4cccc(F)c4)C[C@@H]23)cc1 | -0.041%
55 | C[C@@H]1CN([C@@H](C)CO)C(=O)c2cc(NC(=O)Nc3cccc4ccccc34)ccc2O[C@H]1CN(C)Cc1ccc(Cl)c(Cl)c1 | 102% (active)
